From PubChem
Most compounds without a hit are left out; they make up all but 1.3% or so of the library.
Fam108B counter: blocks mouse Fam108B hydrolase in RBBP9 counter-screen. recombinant Fam108B, FP-Rh probe fluorescence polarization. inhibition, % at 9.51 µM. 0.33% of 300,000 active. AID 1947;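 active = inhibition above the screen mean inhibition plus 3 SD, computed separately per campaign, cut at about 18% in these data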;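 also: inhibitors lower polarization as less probe binds the enzyme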
PME-1 primary: PME-1 (human) inhibition; Q9Y570; recombinant PME-1, FP-Rh probe fluorescence polarization; inhibition, % at 5.9 µM; 0.53% of 320,000 active; AID 2130;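 active = inhibition above the campaign mean of all compounds plus 3 SD, cut at about 26% in these data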;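 also: competitive labeling of PME-1 active site by serine hydrolase directed probe; inhibitors block probe labeling so polarization falls and inhibition rises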
LYPLA2 inh: counter-screen for PME1 inhibitors: inhibitors of human LYPLA2. AID 2177. inhibition, % at 5.9 µM. recombinant LYPLA2, FP-Rh probe fluorescence polarization. O95372. 0.38% of 320,000 active;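 active = inhibition above the screen-wide mean plus 3 SD, limit set per campaign, cut at about 26% in these data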
Target sequence (O95372 whole entry, looked up): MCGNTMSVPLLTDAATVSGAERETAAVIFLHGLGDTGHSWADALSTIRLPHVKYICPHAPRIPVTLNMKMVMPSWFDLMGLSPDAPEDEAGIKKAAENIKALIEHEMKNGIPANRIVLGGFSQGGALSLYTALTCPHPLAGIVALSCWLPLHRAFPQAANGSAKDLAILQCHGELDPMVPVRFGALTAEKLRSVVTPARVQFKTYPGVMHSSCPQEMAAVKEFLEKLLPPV
LYPLA1 counter: LYPLA1 (human) inhibition in PME1 counter-screen. inhibition, % at 5.9 µM. O75608. recombinant LYPLA1, FP-Rh probe fluorescence polarization. 0.16% of 320,000 active;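 active = inhibition above the mean of all tested compounds plus 3 SD, set per campaign, cut at about 14% in these data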;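 also: inhibitors block serine hydrolase probe labeling of LYPLA1 so polarization falls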
Target sequence (O75608 whole entry, looked up): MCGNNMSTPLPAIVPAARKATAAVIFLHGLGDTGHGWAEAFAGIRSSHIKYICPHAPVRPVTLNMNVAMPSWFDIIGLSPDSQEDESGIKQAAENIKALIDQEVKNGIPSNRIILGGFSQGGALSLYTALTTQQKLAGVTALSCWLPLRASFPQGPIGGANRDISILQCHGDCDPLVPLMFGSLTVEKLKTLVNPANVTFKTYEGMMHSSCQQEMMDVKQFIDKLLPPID
RBBP9 inhibitor: blocks human serine hydrolase RBBP9 | 0.2% of 220,000 active | recombinant RBBP9, FP-Rh probe fluorescence polarization | O75884 | inhibition, % at 7.94 µM;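 active = inhibition above the campaign mean of all tested compounds plus 3 SD, cut at about 14% in these data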
Target sequence (O75884 whole entry, looked up): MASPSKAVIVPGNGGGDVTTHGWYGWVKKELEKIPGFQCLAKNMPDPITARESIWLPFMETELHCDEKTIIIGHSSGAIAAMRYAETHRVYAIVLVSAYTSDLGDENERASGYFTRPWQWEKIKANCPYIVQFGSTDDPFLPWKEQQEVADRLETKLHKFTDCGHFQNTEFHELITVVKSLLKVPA
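system = RBBP9 protein | input = RBBP9 at 2.5 µM in dispensed solution, before mixing | measured by = fluorescence polarization (mP), excitation 525 nm, emission 598 nm | incubation = enzyme-compound preincubation 30 min, then probe labeling 45 min, 25 °C | buffer or medium = Tris-NaCl-Pluronic buffer, pH 8.0 | compound = single dose 7.94 µM | also added = FP-Rh probe, 375 nM dispensing solution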
PAD4 FP inh: inhibitors of human PAD4 | Q9UM07 | recombinant PAD4, RCA probe fluorescence polarization | inhibition, % at 6.36 µM | 0.41% of 330,000 active;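 active = percent inhibition above a cutoff equal to the mean of all tested compounds plus 3 SD, cut at about 15% in these data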
LYPLA1 conf: LYPLA1 (human) inhibition, confirmation counter-screen; shares compounds with LYPLA1 counter; recombinant LYPLA1, FP-Rh probe fluorescence polarization; inhibition, % at 5.9 µM; 69% of 480 active; AID 2233;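 active = mean inhibition across replicates above the hit cutoff set in the primary screen, cut at about 15% in these data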;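 also: loss of FP-Rh probe labeling of LYPLA1 seen as lower polarization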
LYPLA2 confirm: counter-screen for PME1 inhibitors: confirmation of human LYPLA2 inhibitors. shares compounds with LYPLA2 inh. recombinant LYPLA2, FP-Rh probe fluorescence polarization. inhibition, % at 5.9 µM. 72% of 1,100 active;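 active = mean inhibition across replicates above the hit cutoff set in the primary screen, cut at about 26% in these data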;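 also: blocked labeling of the enzyme by serine hydrolase FP-Rh probe lowers polarization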
LYPLA2 gel ABPP: LYPLA2 (human) inhibition, late stage results; shares compounds with LYPLA2 inh; rhLYPLA2 in mouse brain proteome, gel ABPP FP-Rh; inhibition, % at 20 µM; 30% of 150 active;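 active = inhibition of LYPLA2 enzyme probe labeling above about 50%, limit read from the data; inactive = inhibition below that limit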;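 also: loss of FP-Rh probe labeling of the LYPLA2 gel band measured as band density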
PAD4 confirm: confirmation of human PAD4 inhibitors | recombinant PAD4, RCA probe fluorescence polarization | shares compounds with PAD4 FP inh | inhibition, % at 6.36 µM | 28% of 1,200 active;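 active = mean inhibition across replicates above the hit cutoff set by the earlier primary screen, cut at about 15% in these data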;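 also: inhibitors block active-site labeling by the probe so polarization falls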
Large screens that a line does not name were inactive (follow-up assays come after a bar, where shown).

O=C(/C=C/c1ccco1)NCC1COc2ccccc2O1 (stereo not drawn)	none
COc1ccc(-n2nc(C(=O)NCC(=O)N3CCN(c4cccc(Cl)c4)CC3)c3ccccc3c2=O)c(OC)c1	LYPLA2 inh 83, LYPLA1 counter 49 (no result: RBBP9 inhibitor) | LYPLA1 conf 49 | LYPLA2 confirm 68
Cc1ccc(-c2ccccc2NC(=O)CS(=O)CC(=O)Nc2ccc(C)c(Cl)c2)o1 (stereo not drawn)	PME-1 primary 45, LYPLA2 inh 59, LYPLA1 counter 46, PAD4 FP inh 113 (no result: RBBP9 inhibitor) | LYPLA1 conf inactive | LYPLA2 confirm inactive | PAD4 confirm inactive
CC(C)(C)OC(=O)NCCCCCc1nnc(SCc2c(F)cccc2Cl)o1	LYPLA2 inh 40, LYPLA1 counter 25 | LYPLA1 conf 41 | LYPLA2 confirm 44
c1ccc(CN2CCN(CCCNc3ccc4nnc(-c5ccccc5)n4n3)CC2)cc1	LYPLA2 inh 38, LYPLA1 counter 36 | LYPLA1 conf 38 | LYPLA2 confirm 29
CCOC(=O)N1CCN(C(=O)COC(=O)CNC(=O)c2ccc(C)cc2)CC1	none (no result: RBBP9 inhibitor)
OC(COc1ccc(Cl)cc1)CN1CCN(c2cccc(Cl)c2)CC1 (stereo not drawn)	LYPLA2 inh 59, LYPLA1 counter 20 | LYPLA1 conf 27 | LYPLA2 confirm 62
CN1CC=C2C(C#N)=C(N)C(C#N)(C#N)[C@H](c3ccoc3)[C@H]2C1	LYPLA1 counter 14, PAD4 FP inh 22 | LYPLA1 conf inactive | PAD4 confirm inactive
Cc1ccc(C(=O)ON=C2CCN(c3ccc([N+](=O)[O-])cc3)CC2)cc1	LYPLA2 inh 55, LYPLA1 counter 23 | LYPLA1 conf 28 | LYPLA2 confirm 47
COc1ccc(C(=O)NC(=S)Nc2cccc(NC(=O)c3ccco3)c2)cc1[N+](=O)[O-]	LYPLA2 inh 48, LYPLA1 counter 37 | LYPLA1 conf inactive | LYPLA2 confirm inactive
Cc1ccc(N(CC(=O)Nc2ccc(C)cn2)S(=O)(=O)c2c(C)nn(C)c2C)cc1	LYPLA1 counter 16, PAD4 FP inh 49 | LYPLA1 conf inactive | PAD4 confirm inactive
CC(=O)N1CCN(c2ccc(NC(=S)NC(=O)c3ccc(C)c([N+](=O)[O-])c3)cc2)CC1	LYPLA2 inh 43, LYPLA1 counter 20 | LYPLA1 conf 32 | LYPLA2 confirm 56
CN(C)S(=O)(=O)c1ccc(Nc2ccc(-c3ccc4c(c3)OCCO4)nn2)cc1	none
CCOc1ccccc1C(=O)NCC(=O)NCCCSc1ccccc1	none (no result: RBBP9 inhibitor)
COc1cc(OC)cc(N(C(=O)CNC(=O)c2cccs2)C(C(=O)NCC2CCCO2)c2ccccc2)c1 (stereo not drawn)	none (no result: RBBP9 inhibitor)
CC(=O)N1CCC2(CC1)C/C(=N\NC(=S)Nc1ccc(C)cc1)c1cc(O)ccc1O2	LYPLA2 inh 50, LYPLA1 counter 22 | LYPLA1 conf 31 | LYPLA2 confirm 54
CCOC(=O)N1CCN(C(=O)c2ccc(N(C)S(=O)(=O)c3ccc(C)cc3)cc2)CC1	none (no result: RBBP9 inhibitor)
COc1cccc(C(CNC(=O)C2CCN(C(=O)Nc3ccccc3)CC2)N(C)C)c1 (stereo not drawn)	none (no result: Fam108B counter, RBBP9 inhibitor)
O=c1c2ccccc2nc(/C=C/c2ccc(Br)cc2)n1CCO	none (no result: RBBP9 inhibitor)
COc1ccc(CN2CCN(C(=O)Cn3nc(C(=O)O)c4ccccc4c3=O)CC2)cc1F	LYPLA2 inh 57, LYPLA1 counter 17 (no result: RBBP9 inhibitor) | LYPLA1 conf 15 | LYPLA2 confirm 63 | LYPLA2 gel ABPP inactive
Cc1[nH][nH]c(=O)c1C(c1ccc(-c2ccc(Cl)cc2Cl)o1)c1c(C)[nH][nH]c1=O	none (no result: Fam108B counter, PME-1 primary, LYPLA2 inh, LYPLA1 counter, PAD4 FP inh)
C=CCSc1nc2c(cnn2-c2ccccc2)c(=O)n1N	none
Cc1cc(OCc2cc(C(=O)N3CCC(Oc4cccnc4)CC3)no2)cc(C)c1Cl	LYPLA2 inh 59, LYPLA1 counter 30 (no result: RBBP9 inhibitor) | LYPLA1 conf 33 | LYPLA2 confirm 62
CCOC(=O)c1ccccc1NC(=O)COC(=O)CSC(C)C(=O)Nc1cc(C)on1 (stereo not drawn)	none (no result: RBBP9 inhibitor)
O=C(OCC(=O)c1ccc[nH]1)c1ccc([N+](=O)[O-])cc1	none (no result: Fam108B counter, RBBP9 inhibitor)
CCC1CCCCN1C(=O)CCc1nnc(C2CCCCC2)o1 (stereo not drawn)	none
O=C1CCC/C=C\C[C@@H](CC(=O)N(CCO)Cc2ccccc2)C(=O)N[C@H](c2ccccc2)CO1	none (no result: Fam108B counter, PME-1 primary, LYPLA2 inh, LYPLA1 counter, RBBP9 inhibitor)
COc1ccc(-c2nc(SCC(=O)NC3CCCC3)c(-c3ccc(OC)cc3)[nH]2)cc1	none
Nc1ccc(C(=O)O)c(O)c1	none
COc1cc(COc2ccc3c(C)c(Cc4ccccc4)c(=O)oc3c2)cc(OC)c1OC	LYPLA2 inh 50, LYPLA1 counter 17 | LYPLA1 conf 36 | LYPLA2 confirm 57
COc1ccc(-c2c(C)c3ccc(O)cc3oc2=O)cc1OC	none (no result: RBBP9 inhibitor)
CCC(C)NC(=O)c1cn(CC)c2cc(N3CCN(C(=O)c4ccco4)CC3)c(F)cc2c1=O (stereo not drawn)	none (no result: RBBP9 inhibitor)
COc1ccc2c(c1)C(=O)[C@H](O)[C@@H](c1ccc(OC)c(Br)c1)O2	LYPLA2 inh 93, LYPLA1 counter 44 | LYPLA1 conf 41 | LYPLA2 confirm 93
CCOc1ccc2noc3c2c1C(=O)c1ccccc1-3	LYPLA1 counter 20, PAD4 FP inh 135 | LYPLA1 conf inactive | PAD4 confirm 131
CN(C)c1ccc(S(=O)(=O)NCC(=O)N2CCN(c3ccccc3)CC2)cc1[N+](=O)[O-]	LYPLA2 inh 28, LYPLA1 counter 18 (no result: RBBP9 inhibitor) | LYPLA1 conf 24 | LYPLA2 confirm 26
O=C(NC(=S)Nc1sc2c(c1C(=O)O)CCCC2)c1ccccc1	LYPLA2 inh 96, LYPLA1 counter 78 (no result: RBBP9 inhibitor) | LYPLA1 conf 71 | LYPLA2 confirm 87
CCOc1ccc(NC(=S)N2CCC(NC(=O)c3ccco3)CC2)cc1	none (no result: RBBP9 inhibitor)
O=[N+]([O-])c1ccc(N2CCC(=NOCc3ccc(Cl)cc3)CC2)cc1	LYPLA2 inh 78, LYPLA1 counter 58 | LYPLA1 conf 70 | LYPLA2 confirm 75
CN(CCCC1CCCC1)C(=O)CC1C(=O)NCCN1Cc1cccc(F)c1F (stereo not drawn)	none (no result: RBBP9 inhibitor)
COc1ccc(C(=O)NC(=S)Nc2ccc(N3CCN(C(C)=O)CC3)cc2)cc1[N+](=O)[O-]	LYPLA2 inh 70, LYPLA1 counter 55 | LYPLA1 conf 63 | LYPLA2 confirm 75
